Paper PMC5524211 (Nuclear medicine and biology, 2017)

Key:
ATR [1] = target: ATR (Homo sapiens, UniProt Q13535); assay: Competitive displacement assay of [18F]-ATRi by Ve-821 in U251 MG cells; format: cell-based
Method in brief: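 U251 MG cells were grown in MEM with 10% heat-inactivated FBS and penicillin/streptomycin, then seeded at 10^5 cells 24 h before the assay. The 18F-labelled test tracer (final 0.667 nM) was co-incubated with unlabelled competitor (0–1333 nM) for 1 h at 37 °C. Cells were PBS-washed twice, lysed with 1 N NaOH, and bound 18F was γ-counted. Percent bound was run in triplicate and fitted against competitor concentration.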

ATR [2] = conditions: cited from earlier work
U251 MG cells = assay: In vitro cell uptake; format: cell-based, human
Method in brief: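 U251 MG cells were plated at 0.5 million/well the day before, PBS-washed twice, then incubated with 18F-labelled test tracer (6 μCi/well) in MEM at 37 °C for 0–240 min. For blocking, a 100-fold excess of unlabelled ATR inhibitor was co-incubated. At each time point, cells were PBS-washed twice and lysed in 1 M NaOH (10 min, 37 °C), and lysate activity was γ-counted.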

[3] = 4 h post injection, healthy athymic nude mice, i.v.
[4] = 1-octanol / 25 mM phosphate buffered saline pH 7.4
[5] = Chemical Hydrophobicity Index; format: physicochemical; conditions: from HPLC retention time
Method in brief: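 Reverse-phase HPLC retention times were measured for a set of standards with known CHI to build a standard curve. The CHI of the non-radioactive (19F) test compound was calculated from its retention time on that curve.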

Plasma protein binding = format: in vitro ADME; conditions: serum
Method in brief: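 Equilibrium dialysis: 500 μM non-radioactive test compound in serum against PBS, 4 h at 37 °C on an orbital shaker at 100 rpm. Samples from both chambers were protein-precipitated (90/10 acetonitrile/water, 0.1% formic acid) and analysed by HPLC with peak integration. % bound = [1 − (buffer conc./plasma conc.)]×100, reported as mean ± SD.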

[6] = blocked with 100-fold excess Ve-821 pre-injected 30 min before, 120 min p.i.

ATR (Homo sapiens, UniProt Q13535), sequence (Q13535 whole entry): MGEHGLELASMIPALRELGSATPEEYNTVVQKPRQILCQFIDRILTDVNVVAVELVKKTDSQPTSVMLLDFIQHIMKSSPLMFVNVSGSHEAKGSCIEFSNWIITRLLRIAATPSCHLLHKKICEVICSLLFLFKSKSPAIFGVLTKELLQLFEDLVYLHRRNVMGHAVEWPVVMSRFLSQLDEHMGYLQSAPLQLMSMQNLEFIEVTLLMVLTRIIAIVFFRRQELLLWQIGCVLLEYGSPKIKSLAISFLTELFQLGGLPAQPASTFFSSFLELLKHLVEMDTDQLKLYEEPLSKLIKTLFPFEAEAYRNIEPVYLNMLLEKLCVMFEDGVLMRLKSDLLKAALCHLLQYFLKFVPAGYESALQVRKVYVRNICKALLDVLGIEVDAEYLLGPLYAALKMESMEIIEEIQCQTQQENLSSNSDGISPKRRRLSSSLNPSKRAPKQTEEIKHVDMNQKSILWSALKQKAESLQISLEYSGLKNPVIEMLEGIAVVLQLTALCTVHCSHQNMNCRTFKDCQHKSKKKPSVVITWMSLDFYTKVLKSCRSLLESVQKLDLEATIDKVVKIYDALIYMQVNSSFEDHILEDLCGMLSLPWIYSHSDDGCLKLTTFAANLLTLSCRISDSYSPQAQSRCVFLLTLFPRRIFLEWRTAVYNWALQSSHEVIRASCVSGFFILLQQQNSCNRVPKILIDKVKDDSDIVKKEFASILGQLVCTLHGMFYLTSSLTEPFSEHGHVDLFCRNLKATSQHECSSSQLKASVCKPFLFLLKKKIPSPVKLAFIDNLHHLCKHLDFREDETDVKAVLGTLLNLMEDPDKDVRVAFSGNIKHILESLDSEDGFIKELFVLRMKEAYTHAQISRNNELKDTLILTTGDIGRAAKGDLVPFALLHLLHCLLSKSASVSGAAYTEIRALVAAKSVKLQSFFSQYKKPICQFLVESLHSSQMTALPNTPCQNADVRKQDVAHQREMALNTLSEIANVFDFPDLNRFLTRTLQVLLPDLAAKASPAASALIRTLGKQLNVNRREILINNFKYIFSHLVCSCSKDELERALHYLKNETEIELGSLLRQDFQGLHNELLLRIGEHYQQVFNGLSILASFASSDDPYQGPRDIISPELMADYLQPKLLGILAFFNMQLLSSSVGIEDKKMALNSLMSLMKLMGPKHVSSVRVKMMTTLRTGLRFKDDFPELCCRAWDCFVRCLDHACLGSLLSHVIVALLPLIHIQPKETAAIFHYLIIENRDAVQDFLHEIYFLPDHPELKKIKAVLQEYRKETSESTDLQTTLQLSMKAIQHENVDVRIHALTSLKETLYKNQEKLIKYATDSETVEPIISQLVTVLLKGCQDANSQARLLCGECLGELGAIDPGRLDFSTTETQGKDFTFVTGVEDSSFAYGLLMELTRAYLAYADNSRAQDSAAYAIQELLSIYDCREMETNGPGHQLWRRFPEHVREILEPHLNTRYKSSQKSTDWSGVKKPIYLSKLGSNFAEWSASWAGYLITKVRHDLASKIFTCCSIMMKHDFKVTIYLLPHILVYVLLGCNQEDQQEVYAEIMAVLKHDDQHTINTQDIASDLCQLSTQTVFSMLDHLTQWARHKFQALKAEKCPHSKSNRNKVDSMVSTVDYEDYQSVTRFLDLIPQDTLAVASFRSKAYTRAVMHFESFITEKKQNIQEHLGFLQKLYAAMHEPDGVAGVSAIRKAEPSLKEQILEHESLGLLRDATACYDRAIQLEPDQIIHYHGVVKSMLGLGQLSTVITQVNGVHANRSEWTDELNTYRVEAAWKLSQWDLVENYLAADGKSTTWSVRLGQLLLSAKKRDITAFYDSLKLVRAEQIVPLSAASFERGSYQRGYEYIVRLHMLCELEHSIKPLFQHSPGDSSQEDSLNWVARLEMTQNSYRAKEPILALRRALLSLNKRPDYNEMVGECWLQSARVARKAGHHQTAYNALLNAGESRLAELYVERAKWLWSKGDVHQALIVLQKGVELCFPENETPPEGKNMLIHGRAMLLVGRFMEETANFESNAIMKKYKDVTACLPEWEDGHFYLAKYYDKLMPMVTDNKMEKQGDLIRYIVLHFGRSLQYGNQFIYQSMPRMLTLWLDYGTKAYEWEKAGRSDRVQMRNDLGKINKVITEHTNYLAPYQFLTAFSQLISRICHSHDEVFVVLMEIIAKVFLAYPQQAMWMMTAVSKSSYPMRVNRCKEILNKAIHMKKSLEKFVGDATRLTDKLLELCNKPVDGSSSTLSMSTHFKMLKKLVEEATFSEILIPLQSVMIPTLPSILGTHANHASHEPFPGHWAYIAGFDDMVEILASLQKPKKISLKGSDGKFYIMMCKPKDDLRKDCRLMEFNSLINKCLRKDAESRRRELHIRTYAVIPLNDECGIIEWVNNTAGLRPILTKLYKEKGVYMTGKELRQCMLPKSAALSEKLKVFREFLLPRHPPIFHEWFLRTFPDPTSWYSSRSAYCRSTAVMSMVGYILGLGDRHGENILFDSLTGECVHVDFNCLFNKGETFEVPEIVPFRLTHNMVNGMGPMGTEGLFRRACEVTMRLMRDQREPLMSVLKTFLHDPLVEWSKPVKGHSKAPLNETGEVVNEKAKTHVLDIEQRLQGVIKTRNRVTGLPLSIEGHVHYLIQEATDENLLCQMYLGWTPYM
ATR (Homo sapiens, UniProt Q13535), sequence (Q8WXE1 whole entry partner): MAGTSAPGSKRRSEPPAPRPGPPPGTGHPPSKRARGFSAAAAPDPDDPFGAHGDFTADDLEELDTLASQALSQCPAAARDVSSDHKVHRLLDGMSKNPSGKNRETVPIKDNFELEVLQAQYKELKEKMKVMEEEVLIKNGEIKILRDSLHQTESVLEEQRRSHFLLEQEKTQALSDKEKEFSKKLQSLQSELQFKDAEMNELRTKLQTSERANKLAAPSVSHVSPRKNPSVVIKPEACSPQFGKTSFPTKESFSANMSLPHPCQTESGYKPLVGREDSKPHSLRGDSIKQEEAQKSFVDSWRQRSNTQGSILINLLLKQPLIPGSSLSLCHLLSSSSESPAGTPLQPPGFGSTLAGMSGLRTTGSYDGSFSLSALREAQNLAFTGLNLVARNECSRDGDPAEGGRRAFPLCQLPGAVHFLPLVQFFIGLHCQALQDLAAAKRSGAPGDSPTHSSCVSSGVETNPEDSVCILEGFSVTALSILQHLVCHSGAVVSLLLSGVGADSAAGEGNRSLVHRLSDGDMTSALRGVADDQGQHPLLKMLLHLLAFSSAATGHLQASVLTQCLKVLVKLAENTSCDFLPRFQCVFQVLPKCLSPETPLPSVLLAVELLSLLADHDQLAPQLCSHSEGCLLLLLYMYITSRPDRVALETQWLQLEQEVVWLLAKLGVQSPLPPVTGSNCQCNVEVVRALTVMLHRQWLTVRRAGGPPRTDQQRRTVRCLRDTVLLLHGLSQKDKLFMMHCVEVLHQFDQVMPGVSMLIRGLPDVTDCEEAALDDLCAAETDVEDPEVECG

CS(=O)(=O)c1ccc(-c2cnc(N)c(C(=O)Nc3ccccc3)n2)cc1 [Ve-821]
IC50 (ATR [1]): 38 nM | IC50 (ATR [2]): 26 nM

CS(=O)(=O)c1ccc(-c2cnc(N)c(C(=O)Nc3ccc([18F])cc3)n2)cc1 [[^18F]-9, 3-amino-N-(4-[^18F]phenyl)-6-(4-(methylsulfonyl)phenyl)pyrazine-2-carboxamide]
cell uptake, blocked (U251 MG cells; U251 MG cells blocked with Ve-821 (100-fold excess), co-incubated 240 min): 0.16±0.1% | cell uptake (U251 MG cells; U251 MG cells, 240 min incubation with [18F]-ATRi only): 3.5 ± 0.1% | ex vivo blood stability (tracer stable) [3]: greater than 97% | clearance from bloodstream (fast phase) (2-phase decay curve, healthy mice, i.v.): < 10 min | weighted blood half-life (single bolus intravenous injection via tail vein, nude mice, two-phase decay fit): 6.2 min | LogPO/W [4]: 1.6 | tumor-to-brain ratio (U251 MG xenograft; U251 MG xenograft mice): > 15 | kidney uptake (U251 MG xenograft; biodistribution, 120 min p.i.): 3.51 ± 0.23 %ID/g | liver uptake (U251 MG xenograft; biodistribution, 120 min p.i.): 3.68± 1.39 %ID/g | blood uptake, blocked (U251 MG xenograft; [6]): 0.84 ± 0.3 %ID/g | tumor uptake, blocked (U251 MG xenograft; [6]): 0.46 ± 0.12 %ID/g | blood uptake (U251 MG xenograft; unblocked, 120 min p.i., i.v.): 1.85 ± 0.47 %ID/g

CS(=O)(=O)c1ccc(-c2cnc(N)c(C(=O)Nc3ccc(F)cc3)n2)cc1 [compound 5, 3-amino-N-(4-fluorophenyl)-6-(4-(methylsulfonyl)-phenyl)pyrazine-2-carboxamide]
CHI value [5]: 76.8 | fraction unbound at 4 h, 500 μM (Plasma protein binding): ~0.1
